Legend:
A375 cells [1] = experiment: Flow cytometry analysis of cell cycle; type: cell-based, human; conditions: for Cell cycle arrest: 5 x IC50; for Sub-G1 DNA content relative to control: 72 h, 5 x IC50 (7b 17.5 μM, 7c 21.5 μM), vs 0.2% DMSO
A375 cells [2] = experiment: Wound-healing; type: cell-based, human; conditions: for Inhibition of migration of A375 cells: after 20, 48 and 54 h, 7b 3.5 μM, 7c 4.3 μM
[3] = system: Human primary dermal fibroblasts; experiment: MTT cell viability assay, non-cancerous fibroblasts; type: cell-based; conditions: IC50 of cancer cells compared with IC50 of human fibroblasts
Summary of the method: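 Primary dermal fibroblasts were grown in fibroblast basal medium with low-serum growth supplement at 37°C, 5% CO2. Cells were seeded at 2×10^3/well, and after 24 h were exposed for 72 h to test compound (DMSO solution, up to 10 μM) or 0.1% DMSO. MTT was added for 4 h and the formazan dissolved in DMSO, with absorbance at 540 nm. IC50 came from non-linear regression, and SI from comparing A375 and 35404 IC50s with fibroblast IC50.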

35404 cells = experiment: MTT cell viability assay, patient-derived melanoma metastasized to brain; type: cell-based, human; conditions: read-out: Antiproliferative activity (IC50, μM) 35404 cells, 72 h treatment, up to 10 μM, mean±SD (n=4), IN = inactive

Row | SMILES | Cell cycle arrest (A375 cells [1]; 24 h) | DNA fragmentation (sub-G1 DNA) (A375 cells [1]; 24 h, 5 x IC50 (17.5 μM)) | Cell cycle arrest (A375 cells [1]; 48 h and 72 h) | Sub-G1 DNA content relative to control (A375 cells [1]) | Wound surface area (A375 cells [2]; 4 h of treatment, 3.5 μM (IC50), 0 h = 100%, control 76%) | Inhibition of migration of A375 cells (A375 cells [2]) | SI (selectivity index) [3] | IC50 (35404 cells)
1 | Cc1cc(C(=O)/C(=C\c2cccc(F)c2)c2cccc(F)c2)c(C(=O)N2CCCCC2)c(=O)[nH]1 [Compound 7b, (Z)-4-(2,3-bis(3-fluorophenyl)acryloyl)-6-methyl-3-(piperidine-1-carbonyl)pyridin-2(1H)-one] | transient G2 and/or M phase arrest | Statistically significant DNA fragmentation | substantial G1 arrest | statistically significant increases | 93% | statistically significant inhibition of migration |  | 
2 | COc1ccc(/C=C(\C(=O)c2cc(C)[nH]c(=O)c2C(=O)N2CCCCC2)c2ccc(OC)c(C)c2)cc1C [Compound 7c, (Z)-4-(2,3-bis(4-methoxy-3-methylphenyl)acryloyl)-6-methyl-3-(piperidine-1-carbonyl)pyridin-2(1H)-one] |  |  | substantial G1 arrest | statistically significant increases |  | statistically significant inhibition of migration | >2 | 
3 | Cc1cc(C(=O)/C(=C\c2ccc(C)c(Cl)c2)c2ccc(C)c(Cl)c2)c(C(=O)N2CCCCC2)c(=O)[nH]1 [Compound 7g, (Z)-4-(2,3-bis(3-chloro-4-methylphenyl)acryloyl)-6-methyl-3-(piperidine-1-carbonyl)pyridin-2(1H)-one] |  |  |  |  |  |  | >20 | 0.4 ± 0.2 µM

Reference: publication PMC10984326 (Chemistry & biodiversity, 2023)
